Measurements reported in publication PMC11345372 (ESMO Open, 2024).
“Also recorded” adds a separate entry of the source. Read-outs that look alike come from different tables or passages of the source.

Key:
[1] = tested on: adult patients with advanced solid tumors
[2] = tested on: advanced solid tumors; assay: Antitumor activity per RECIST v1.1; format: in vivo, human
How it was run: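 Open-label phase I/Ib in adults (≥18 y, ECOG ≤2, RECIST-measurable disease, progressed on or intolerant to standard care). The TLR-7 agonist, 100-600 μg, was given intratumorally on days 1 and 15 of 28-day cycles 1-2 and 5-6, with a pause in cycles 3-4. Combination patients also received anti-PD-1 antibody 400 mg IV over 30 min Q4W. ORR and DCR (CR+PR+SD) are given with 90% Clopper–Pearson exact CIs. PFS uses Kaplan–Meier with median, 90% CI and landmark rates.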

[3] = tested on: adult patients with advanced solid tumors; assay: Dose escalation: DLT, MTD and recommended dose for expansion; format: in vivo, human
How it was run: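 Escalation was guided by an adaptive Bayesian hierarchical logistic regression model with escalation-with-overdose-control. Dosing started at 100 μg and tested 100, 200, 400 and 600 μg intratumoral TLR-7 agonist biweekly, alone or with anti-PD-1 antibody 400 mg IV on day 1 of each 28-day cycle. AEs were graded by CTCAE v4.03. All treated patients formed the safety set. Data cut-off was 30 June 2022.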

[4] = Serum pharmacokinetics after intratumoral LHC165, LC-MS/MS, non-compartmental; format: in vivo, human
How it was run: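 Serum concentrations of the TLR-7 agonist were measured by validated LC-MS/MS after intratumoral dosing at 100-600 μg Q2W. Dosing was alone or with anti-PD-1 antibody 400 mg IV Q4W. Parameters (Cmax, AUClast, terminal t½) were derived by non-compartmental analysis on C1D1 and C2D15. Geometric CV% was reported.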

[5] = tested on: advanced solid tumors; assay: Antitumor activity per iRECIST; format: in vivo, human; details: all patients, groups pooled
How it was run: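 Adults with advanced solid tumours received the TLR-7 agonist intratumorally, 100-600 μg on days 1 and 15 of 28-day cycles 1-2 and 5-6, alone or with anti-PD-1 antibody 400 mg IV Q4W. Response was assessed per iRECIST. iORR and iDCR are given with 90% Clopper–Pearson exact CIs. iPFS was estimated by Kaplan–Meier with median, 90% CI and 3-24-month rates, summarised by treatment group.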

[6] = Aluminum level monitoring; format: in vivo, human; details: for Aluminum level, mean (standard deviation): baseline 0.26 (0.088)
[7] = tested on: patients with solid tumors; details: IT; including grade 3/4 cytokine release syndrome, pyrexia, fatigue, chills, decreased lymphocyte count, nausea, injection-site pain; cited from earlier work
[8] = tested on: advanced anaplastic thyroid carcinoma; details: immune-related response criteria; cited from earlier work
[9] = all grades, all patients N = 45 (SA and combination groups pooled)
[10] = all grades, by treatment group (SA n = 21; combination n = 24)
[11] = grade ≥3, all patients N = 45 (SA and combination groups pooled)
[12] = grade ≥3, by treatment group (SA n = 21; combination n = 24)
[13] = overall, 45 patients, groups pooled
[14] = RECIST v1.1, all patients N = 45 (SA and combination groups pooled)
[15] = RECIST v1.1, all patients, groups pooled
[16] = RECIST v1.1, by treatment group
[17] = RECIST v1.1, by treatment group (SA n = 21; combination n = 24)

Molecule: Cc1cc(OCCOCCC(F)(F)P(=O)(O)O)ccc1CCc1cnc2c(N)nc3cc(CCC(=O)O)ccc3c2c1 [LHC165]
- Patients with at least one AE of any grade, regardless of relationship with LHC165 or spartalizumab ([1]; 40 of 45 patients, SA and combination groups pooled): 88.9%
- Most common non-SAE: anemia ([1]; 45 patients, groups pooled): 24.4%
- Most common non-SAE: pyrexia ([1]; 45 patients, groups pooled): 37.8%
- Patients with at least one SAE, regardless of relationship ([1]; 45 patients, groups pooled): 22.2%
- SAE suspected to be related to LHC165 and spartalizumab: grade 3 pancreatitis ([1]; 45 patients, groups pooled): 2.2%
- SAE suspected to be related to the study drug: grade 3 pancreatitis, number of patients ([1]; 45 patients, groups pooled): 1 n
- Patients with treatment-related AEs (TRAEs, all grades) ([1]; across all dose levels, 16 of 45 patients, groups pooled): 35.6%
- Patients with non-SAEs (≥10%) ([1]; across all dose levels, 40 of 45 patients, groups pooled): 88.9%
- Drug-related AE: asthenia ([1]; all 45 patients, groups pooled): 4.4%
- Drug-related AE: chills ([1]; all 45 patients, groups pooled): 11.1%
- Drug-related AE: pruritus ([1]; all 45 patients, groups pooled): 13.3%
- Drug-related AE: pyrexia ([1]; all 45 patients, groups pooled): 22.2%
- Asthenia, treatment-related AE [1, 9]: 2 (4.4) n (%)
- Chills, treatment-related AE [1, 9]: 5 (11.1) n (%)
- Pruritus, treatment-related AE [1, 9]: 6 (13.3) n (%)
- Pyrexia, treatment-related AE [1, 9]: 10 (22.2) n (%)
- TRAEs leading to discontinuation: pancreatitis [1, 9]: 1 (2.2) n (%)
- ≥1 AE suspected to be related to LHC165 or spartalizumab [1, 9]: 16 (35.6) n (%)
- Asthenia, treatment-related AE [1, 10]: 0 n (%)
- Chills, treatment-related AE [1, 10]: 1 (4.8) n (%)
- Pruritus, treatment-related AE [1, 10]: 0 n (%)
- Pyrexia, treatment-related AE [1, 10]: 2 (9.5) n (%)
- TRAEs leading to discontinuation: pancreatitis [1, 10]: 0 n (%)
- ≥1 AE suspected to be related to LHC165 or spartalizumab [1, 10]: 2 (9.5) n (%)
- Patients with one or more TRAE ([1]; by treatment group (2 of 21; 14 of 24)): 9.5%
- Patients with at least one treatment permanent discontinuation by reason: adverse event ([1]; by treatment group (SA n = 21; combination n = 24)): 2 (9.5) n (%)
- Patients who discontinued study treatment due to AE ([1]; by treatment group, SA: hypotension, not related, combination: pancreatitis, DLT): 4.8%
- Patients who discontinued study treatment due to death ([1]; by treatment group, not related to treatment (respiratory failure; fatal septic shock)): 4.8%
- Asthenia, treatment-related AE [1, 11]: 0 n (%)
- Chills, treatment-related AE [1, 11]: 0 n (%)
- Pruritus, treatment-related AE [1, 11]: 0 n (%)
- Pyrexia, treatment-related AE [1, 11]: 0 n (%)
- TRAEs leading to discontinuation: pancreatitis [1, 11]: 1 (2.2) n (%)
- ≥1 AE suspected to be related to LHC165 or spartalizumab [1, 11]: 0 n (%)
- Asthenia, treatment-related AE [1, 12]: 0 n (%)
- Chills, treatment-related AE [1, 12]: 0 n (%)
- Pruritus, treatment-related AE [1, 12]: 0 n (%)
- Pyrexia, treatment-related AE [1, 12]: 0 n (%)
- TRAEs leading to discontinuation: pancreatitis [1, 12]: 0 n (%)
- ≥1 AE suspected to be related to LHC165 or spartalizumab [1, 12]: 0 n (%)
- AE leading to dose interruption or dose adjustment: aspartate aminotransferase increased [1, 13]: 4.4%
- Patients with at least one AE leading to dose interruption or dose adjustment [1, 13]: 11.1%
- Patients with at least one AE leading to treatment discontinuation [1, 13]: 4.4%
- AEs leading to dose interruption or dose adjustment, each of: alanine aminotransferase increased, fatigue, gastroesophageal reflux disease, hyponatremia, suspected COVID-19 ([1]; overall, 45 patients, groups pooled, each term): 2.2%
- Median PFS ([2]; RECIST v1.1, Kaplan–Meier, by treatment group, listed as LHC165 SA): 1.4 months
- Best overall response: CR [2, 14]: 0 n (%)
- Best overall response: PD [2, 14]: 27 (60.0) n (%)
- Best overall response: PR [2, 14]: 3 (6.7) n (%)
- Best overall response: SD [2, 14]: 5 (11.1) n (%)
- Best overall response: Unknown [2, 14]: 10 (22.2) n (%)
- DCR (CR + PR + SD) [2, 14]: 8 (17.8) n (%)
- ORR (CR + PR) [2, 14]: 3 (6.7) n (%)
- DCR / disease control [2, 15]: 17.8%
- ORR (CR + PR) across all tumor types [2, 15]: 6.7%
- Best overall response PD [2, 16]: 66.7%
- Best overall response PR [2, 16]: 4.8%
- Best overall response unknown (UNK) [2, 16]: 28.6%
- Best overall response: CR [2, 17]: 0 n (%)
- Best overall response: PD [2, 17]: 14 (66.7) n (%)
- Best overall response: PR [2, 17]: 1 (4.8) n (%)
- Best overall response: SD [2, 17]: 0 n (%)
- Best overall response: Unknown [2, 17]: 6 (28.6) n (%)
- DCR (CR + PR + SD) [2, 17]: 1 (4.8) n (%)
- ORR (CR + PR) [2, 17]: 1 (4.8) n (%)
- DOR, median (range) ([2]; RECIST v1.1, responders by treatment group): 3.81 (3.8-3.8) months
- DOR, median (range) ([2]; RECIST v1.1, responders, all patients (SA and combination groups pooled)): 13.77 (3.8-29.7) months
- Overall median PFS ([2]; all patients, groups pooled): 1.7 months
- Patients who discontinued study treatment due to progressive disease ([2]; by treatment group): 71.4%
- MTD ([3]; LHC165 100-600 μg biweekly IT, SA and with spartalizumab 400 mg Q4W): No maximum tolerated dose was reached; also recorded: not reached
- Recommended dose for expansion (RDE) ([3]; biweekly IT, as SA and in combination with spartalizumab 400 mg Q4W): 600 µg
- DLTs observed during dose escalation ([3]; combination: two episodes of grade 3 pancreatitis at LHC165 400 μg): No DLTs
- Dose dependence of Cmax and AUClast ([4]; 100-600 μg IT): increased in a dose-dependent manner
- Accumulation in serum LHC165 after multiple IT injections ([4]; Cmax and AUClast between C1D1 and C2D15 comparable): No accumulation
- Drug–drug interaction between LHC165 and spartalizumab ([4]; comparable exposure between SA and combination groups): No evidence of drug–drug interaction
- Overall median immune-related PFS (iPFS) [5]: 1.7 months
- AEs specific to aluminum toxicity ([6]; LHC165 adsorbed to aluminum hydroxide): No AEs specific to aluminum toxicity were reported
- Aluminum level, mean (standard deviation) ([6]; cycle 1 day 15 (C1D15)): 0.24 (0.087) μmol/L
- Aluminum level, mean (standard deviation) ([6]; end of treatment): 0.30 (0.128) μmol/L
- Maximum observed aluminum value during the study ([6]; mild elevation levels >1.85 μmol/L): 0.520 µmol

Molecule: CCCCCCCCCCCCCCCCCC(=O)NCCCCOn1c(CCCC)nc2c(N)nc3ccccc3c21 [MEDI9197]
- Toxicities [7]: tolerable toxicities

B1: spartalizumab: humanized immunoglobulin G4 (IgG4) anti-programmed cell death protein-1 (anti–PD-1) monoclonal antibody (antibody, chains of the INN, looked up, V domains shown)
VH: EVQLVQSGAEVKKPGESLRISCKGSGYTFTTYWMHWVRQATGQGLEWMGNIYPGTGGSNFDEKFKNRVTITADKSTSTAYMELSSLRSEDTAVYYCTRWTTGTGAYWGQGTTVTVSS
VL: EIVLTQSPATLSLSPGERATLSCKSSQSLLDSGNQKNFLTWYQQKPGQAPRLLIYWASTRESGVPSRFSGSGSGTDFTFTISSLEAEDAATYYCQNDYSYPYTFGQGTKVEIK
- Overall response rate (ORR) [8]: 24%
